What was measured:
[1] = Inhibition of full length HCV 1b Con1 NS3/4A protease using HiLyte Fluor 610 peptide substrate by biochemical FRET assay; set-up: species or system Hepatitis C virus (isolate Con1)
In short: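 Fluorescence (FRET) protease assay on full-length genotype 1b Con1 HCV NS3/4A with HiLyte Fluor 610 peptide substrate; IC50 from percent inhibition versus concentration by four-parameter sigmoidal non-linear regression.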

[2] = Cytotoxicity against human GS4.1 cells assessed as induction of cell death; assay type: cell-based
In short: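 GS4.1 cells (Huh-7 with Con1 subgenomic replicon); CC50 taken as concentration giving 50% cell death, from death versus concentration data relative to blank control.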

[3] = tested on: Hepatitis C virus; assay: Antiviral activity against HCV Con1 infected in human GS4.1 cells containing HCV Con1 subgenomic replicon assessed as reduction in NS5A protein expression by ELISA method; assay type: functional, cell-based, Hepacivirus hominis; conditions: genotype 1b Con1
In short: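 Huh-7 cells carrying HCV Con1 subgenomic replicon (GS4.1); replication followed as NS5A protein expression by ELISA; EC50 from 50% inhibition versus concentration data fitted by four-parameter sigmoidal non-linear regression.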

[4] = Intrinsic clearance in rat liver microsomes incubated for 2 hrs; assay type: ADME; conditions: read-out: CLH

Row | Compound | IC50 [1] [nM] | CC50 [2] [nM] | EC50 [3] [nM] | microsomal CLint [4] [µL/min/mg]
1 | CCCn1cc(-c2cc(OCC[C@@H]3NC(=O)N(C)CCCC/C=C\[C@@H]4C[C@@]4(C(=O)NS(=O)(=O)C4(C)CC4)NC3=O)c3ccc(OC)c(C)c3n2)cn1 | 1.4 | 62300 | 145 | –
2 | COc1ccc2c(OCC[C@@H]3NC(=O)N(C)CCCC/C=C\[C@@H]4C[C@@]4(C(=O)NS(=O)(=O)C4(C)CC4)NC3=O)cc(-c3cc(C(F)(F)F)nn3C)nc2c1C | 1 | 34500 | 440 | –
3 | COc1ccc2c(OCC[C@@H]3NC(=O)N(C)CCCC/C=C\[C@@H]4C[C@@]4(C(=O)NS(=O)(=O)C4(C)CC4)NC3=O)cc(-n3ccc(C(F)(F)F)n3)nc2c1C | 1.8 | 45800 | 35 | 14.4
4 | COc1ccc2c(OCC[C@@H]3NC(=O)N(C)CCCC/C=C\[C@@H]4C[C@@]4(C(=O)NS(=O)(=O)C4(C)CC4)NC3=O)cc(-n3ccc(C(F)(F)F)n3)nc2c1Cl | 1.1 | 48800 | 15.3 | –
5 | COc1ccc2c(OCC[C@@H]3NC(=O)N(C)CCCC/C=C\[C@@H]4C[C@@]4(C(=O)NS(=O)(=O)C4(F)CC4)NC3=O)cc(-c3nc(C(C)C)cs3)nc2c1Cl | 2.7 | 51400 | 150 | –
6 | CCC1(S(=O)(=O)NC(=O)[C@@]23C[C@H]2/C=C\CCCCN(C)C(=O)N[C@@H](CCOc2cc(-c4nc(C(C)C)cs4)nc4c(Cl)c(OC)ccc24)C(=O)N3)CC1 | 3.3 | 49300 | 89 | –
7 | COc1ccc2c(OCC[C@@H]3NC(=O)N(C)CCCC/C=C\[C@@H]4C[C@@]4(C(=O)NS(=O)(=O)C4(C#N)CC4)NC3=O)cc(-c3nc(C(C)C)cs3)nc2c1Cl | 14.4 | > 75000 | > 750 | –
8 | C#CC1(S(=O)(=O)NC(=O)[C@@]23C[C@H]2/C=C\CCCCN(C)C(=O)N[C@@H](CCOc2cc(-c4nc(C(C)C)cs4)nc4c(Cl)c(OC)ccc24)C(=O)N3)CC1 | 0.7 | 26300 | 28.9 | –
9 | COc1ccc2c(OCC[C@@H]3NC(=O)N(C)CCCC/C=C\[C@@H]4C[C@@]4(C(=O)NS(=O)(=O)N(C)C)NC3=O)cc(-c3nc(C(C)C)cs3)nc2c1Cl | 2.1 | 47800 | 84.5 | –
10 | COc1ccc2c(OCC[C@@H]3NC(=O)N(C)CCCC/C=C\[C@@H]4C[C@@]4(C(=O)NS(=O)(=O)N4CCC(F)(F)C4)NC3=O)cc(-c3nc(C(C)C)cs3)nc2c1Cl | 165 | 37600 | > 750 | –
11 | COc1ccc2c(OCC[C@@H]3NC(=O)N(C)CCCC/C=C\[C@@H]4C[C@@]4(C(=O)NS(=O)(=O)N4CCOCC4)NC3=O)cc(-c3nc(C(C)C)cs3)nc2c1Cl | 150 | 26400 | > 750 | –
12 | COc1ccc2c(OCC[C@@H]3NC(=O)N(C)CCCC/C=C\[C@@H]4C[C@@]4(C(=O)NS(=O)(=O)N4CCC[C@H]4C#N)NC3=O)cc(-c3nc(C(C)C)cs3)nc2c1Cl | 264 | 28300 | > 750 | –
13 | C#C[C@@H]1CCCN1S(=O)(=O)NC(=O)[C@@]12C[C@H]1/C=C\CCCCN(C)C(=O)N[C@@H](CCOc1cc(-c3nc(C(C)C)cs3)nc3c(Cl)c(OC)ccc13)C(=O)N2 | 33.8 | 21200 | > 750 | –
14 | COc1ccc2c(O[C@@H]3C[C@H]4C(=O)N[C@]5(C(=O)O)C[C@H]5/C=C\CCCCC[C@H](NC(=O)OC5CCCC5)C(=O)N4C3)cc(-c3csc(NC(C)C)n3)nc2c1 [CILUPREVIR] | 0.9 | 21000 | 2.8 | –

From ChEMBL document CHEMBL3608234, “Synthesis and antiviral evaluation of a novel series of homoserine-based inhibitors of the hepatitis C virus NS3/4A serine protease” (Bioorg Med Chem Lett, 2015)
